Results on one molecule are retold here after article PMC4285624 (Biochemical pharmacology, 2014).

The conditions of series [1]: cited from earlier work.
In series [2] the test system is lung cancer cell line. The note with it: cited from earlier work.
The target of series [3] is RPA DBD-A/B (Homo sapiens, UniProt P27694). As to the kind of experiment: EMSA of RPA DBD-A/B binding to DNA. The following applies: 150 nM DBD-A/B, compounds 25–100 μM. It counts as biochemical. Summed up: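 The RPA181–432 DBD-A/B fragment was expressed in E. coli BL21(DE3) as a SUMO-His6 fusion (0.5 mM IPTG, 3 h, 37 °C). It was Ni-NTA purified, SUMO-cleaved with ULP1, and polished by size exclusion. Protein was preincubated 30 min with compound, then mixed with 2.5 nM 5′-32P 34-base DNA for 5 min at room temperature. Products were run on 6% native gels at 4 °C and quantified by phosphorimager.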
Background: Mobility shift assays separate free from complexed probe on a gel.

Series [4] deals with Full length, heterotrimeric human RPA (fl-RPA) (Homo sapiens, UniProt P27694). Briefly: EMSA of full length RPA binding to ssDNA. The class given is biochemical. The following applies: read-out: In vitro IC50, RPA-DNA binding, compounds titrated 1–125 μM. Summed up:
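Recombinant full-length heterotrimeric human RPA (50 nM, E. coli-expressed) was preincubated 30 min with DMSO-dissolved compound (DMSO ≤5%). Bound and free DNA were separated on 6% native gels and quantified by phosphorimager. IC50 came from nonlinear regression; three independent determinations.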

Series [5] has as its system peripheral blood lymphocytes. The note with it: cited from earlier work.

Sequence of Full length, heterotrimeric human RPA (fl-RPA) (P27694 whole entry): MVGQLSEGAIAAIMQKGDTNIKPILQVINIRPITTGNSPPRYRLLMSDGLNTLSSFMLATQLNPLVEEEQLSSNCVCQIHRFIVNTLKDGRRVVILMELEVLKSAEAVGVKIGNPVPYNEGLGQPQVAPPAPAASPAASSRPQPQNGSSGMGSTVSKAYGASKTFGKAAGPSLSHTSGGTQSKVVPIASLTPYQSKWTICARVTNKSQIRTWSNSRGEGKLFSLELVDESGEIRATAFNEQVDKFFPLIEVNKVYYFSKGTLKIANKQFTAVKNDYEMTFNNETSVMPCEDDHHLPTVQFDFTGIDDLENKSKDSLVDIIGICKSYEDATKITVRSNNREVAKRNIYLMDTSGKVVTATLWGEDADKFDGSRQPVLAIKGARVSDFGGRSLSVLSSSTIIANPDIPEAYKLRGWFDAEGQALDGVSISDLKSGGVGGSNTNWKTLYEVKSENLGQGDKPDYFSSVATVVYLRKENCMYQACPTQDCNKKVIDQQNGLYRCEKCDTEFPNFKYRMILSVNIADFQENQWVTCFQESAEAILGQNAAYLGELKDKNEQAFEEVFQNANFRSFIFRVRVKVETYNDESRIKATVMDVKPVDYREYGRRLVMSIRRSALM
Sequence of Full length, heterotrimeric human RPA (fl-RPA) (P15927 whole entry partner): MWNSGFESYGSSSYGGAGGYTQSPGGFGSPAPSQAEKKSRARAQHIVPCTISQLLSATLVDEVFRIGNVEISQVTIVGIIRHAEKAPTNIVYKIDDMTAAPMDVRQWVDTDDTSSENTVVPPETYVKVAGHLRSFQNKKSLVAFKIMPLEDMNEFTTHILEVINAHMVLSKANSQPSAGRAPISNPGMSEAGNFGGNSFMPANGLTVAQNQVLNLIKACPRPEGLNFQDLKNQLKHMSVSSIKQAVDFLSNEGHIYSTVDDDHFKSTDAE
Sequence of Full length, heterotrimeric human RPA (fl-RPA) (P35244 whole entry partner): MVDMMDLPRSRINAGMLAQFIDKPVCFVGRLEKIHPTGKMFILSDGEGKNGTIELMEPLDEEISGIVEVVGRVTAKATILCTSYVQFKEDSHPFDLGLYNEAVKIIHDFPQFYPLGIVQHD
Sequence of RPA DBD-A/B (P27694 181-432): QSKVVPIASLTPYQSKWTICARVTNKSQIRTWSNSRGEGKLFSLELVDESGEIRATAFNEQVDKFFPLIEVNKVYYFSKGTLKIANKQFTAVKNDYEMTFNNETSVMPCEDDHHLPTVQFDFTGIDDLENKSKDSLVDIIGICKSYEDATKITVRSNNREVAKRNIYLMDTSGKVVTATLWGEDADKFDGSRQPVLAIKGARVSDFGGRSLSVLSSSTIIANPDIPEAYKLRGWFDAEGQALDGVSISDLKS

On to `CCOc1ccc2cc(C3CC(c4ccc(Br)cc4)=NN3C(=O)CCC(=O)O)c(Cl)nc2c1` (stereo not drawn) [TDRL-505], for which the cell cycle effect result in series [1] is on record as “G1 cell cycle arrest”. The “synergy with Pt” value in series [2] (lung cancer cell line, published data) is given as “synergy”. Further, in series [2] (lung cancer cells, flow cytometry based Annexin-PI staining assay), the synergy with etoposide entry is listed as “highly synergistic”. The “inhibition of RPA DBD-A/B-DNA interaction” value in series [3] is on record as “inhibit RPA DBD-A/B-DNA interaction”. The IC50 in series [4] is 38 µM. Besides, the “cytotoxic effects on peripheral blood lymphocytes” value in series [5] is given as “minimal cytotoxic effects”.

Broadly, the IC50 is the point on the concentration scale where inhibition reaches its midpoint.
